Measurements as given in the EternaBench riboswitch data.

Tested on: MS2 coat protein
Assay: apparent Kd, MS2 coat protein; higher = weaker binding; RNA-MaP array; FMN 200 µM where present
Summary of the method: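 SNAP-549-labelled MS2 coat protein, doubled from 0.7 or 1.5 nM to 3 µM, was titrated over designs transcribed by stalled E. coli RNA polymerase on Illumina sequencing-chip clusters. Titrations were run without and then with constant ligand in 100 mM Tris-HCl pH 7.5, 80 mM KCl, 4 mM MgCl2, BSA, DTT, yeast tRNA and Tween-20. The apparent Kd is the median of filtered per-cluster fits to green signal normalised to red-channel RNA signal and control-cluster median Fmax.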

[1] = designed as: OFF switch for flavin mononucleotide, no ligand
[2] = ligand present: flavin mononucleotide, designed as: OFF switch for flavin mononucleotide
[3] = designed as: ON switch for flavin mononucleotide, no ligand
[4] = ligand present: flavin mononucleotide, designed as: ON switch for flavin mononucleotide

| Sequence | apparent Kd [1] | apparent Kd [2] | apparent Kd [3] | apparent Kd [4] |
| --- | --- | --- | --- | --- |
| AUUUAGAGAGGAUAUAUAAUGUGAAACAUGAGGAUCACCCAUGUAAUAUUAUGGAUGUAAAUAGAAGGCUCAUUUA | 32.7 nM | 27.7 nM | – | – |
| GUAGCAUUGAGAGGAUAUCCAUACCGGAAACGGACAUGAGGAUCACCCAUGUGGCGAAAGCCAUGGGAGAAGGCUCUAUGUUAC | – | – | 11.1 nM | 4.96 nM |
| GUGUAGAUAGGAUAUGCAUAGAGCUUACGAAAGUAGGCUCUACAUGAGGAUCACCCAUGUAGAAGGGUCUACAC | 27.9 nM | 21.2 nM | – | – |
| CUGGUUGUCGUAGGAUAUGUAGGAUAUUCCUACAUGAGGAUCACCCAUGUUCGCAUGGAAGAAAGACAGAAGGACGAUGACCAU | – | – | 1190 nM | 52.2 nM |
| GGUACUCAAAGAGUACCAAUACGUACAUGAGGAUCACCCAUGUAGGAUAUGCUACUCAAAGAGUAGCAGAAGGACAUGUGCCUA | 12.7 nM | 31 nM | – | – |
| CCGGAUAUGCAGGAUAUCGUAUCGGAUACGAUACGAGAAGGGUAUACAUGAGGAUCACCCAUGUGCCUUACCGG | 19.3 nM | 20 nM | – | – |
| UUGGACGUCGUAGGAUAUGUAGGAUAUUCCUACAUGAGGAUCACCCAUGUUGACAUGCAAGAAGGACAGAAGGACGAUGUCCAU | – | – | 240 nM | 6.54 nM |
| AGUUAAUAUCGAGGAUAUCUCAUGGAUACAUGAGGAUCACCCAUGUUAAUGGGAGAAGGCGAUAUUAACAGCAUGUUACAUGCA | – | – | 28 nM | 7.38 nM |
| CCGAAUGUCACAGGAUAUGGUCCGGGCACGCGACCAGAAGGGUGAUCUCACAUGAGGAUCACCCAUGUGCAGGCGUAAGGCUGC | – | – | 28.4 nM | 193 nM |
| CGUGCGUAUGUGAGGAUAUGCUGGUCCUUGGAUCGGCAGAAGGCACAUGAGGAUCACCCAUGUGGUGUCGUACG | 351 nM | 22.9 nM | – | – |
| UCCUUCUGUUGAGGAUAUGUAAGACAGCGACUGCUAUUGCGGCACGCUGAUACAGAAGGCAACAUGAGGAUCACCCAUGUUCAA | 22.9 nM | 199 nM | – | – |
| AUUAUGUAAGGAUAUCUUACAUGUGACUUCGGUCACUGUUAAGAGAAGGUACAUGAGGAUCACCCAUGUAGAAC | 18.7 nM | 28.7 nM | – | – |
| CGGCAUGUCUGAGGAUAUCUGCACGUUUAGUGCAGAGAAGGCAGAACAUGAGGAUCACCCAUGUAGAUCAUUAACCGAUUAAUU | 228 nM | 337 nM | – | – |
| GCACUGGCAGGAUAUACAUGAGGAUCACCCAUGUGACCCUUGAUGUACUCGCGUACACGUAGAAGGGCCUGUGC | 120 nM | 571 nM | – | – |
| GUUUCACAUGAGGAUCACCCAUGUGAGGAUAUAGAUUUGUUAGUGGUGAUUGGUGGAUUUAGAAGGCGCGUGAU | 81.3 nM | 66.2 nM | – | – |
| AUAAACCAAGGAUAUACAUGAGGAUCACCCAUGUUCCCUUGAACCCAGGGUAUGCAAUGUAGAAGGUGGGAAAC | 20 nM | 29.5 nM | – | – |
| UGAUAGGACAGAGGAUAUACCGAUAGGAGAUACUAUCGACUAUUCCUCACAUGAGGAUCACCCAUGUAGAAGGCUGUCCUAUCU | 15.5 nM | 60.2 nM | – | – |
| GCGCGAAGGUAGGAUAUCCAGGGAUCUUCCCGCGGAGAAGGACCCACAUGAGGAUCACCCAUGUGGUGAUCCUG | 16.1 nM | 17.4 nM | – | – |
| GCAGUAAAUAAAUGCACAUGAGGAUCACCCAUGUGGGAGGCACAGGAUAUCGUAUCAUAGUAGUACGAGAAGGGUGAUAAUCUC | – | – | 370 nM | 64.2 nM |

| Sequence | apparent Kd [1] | apparent Kd [2] | apparent Kd [3] | apparent Kd [4] |
| --- | --- | --- | --- | --- |
| UAAAAUAGUGUGAGGAUAUGCUGGUCCUUGGAUCAGCAGAAGGCACAUGAGGAUCACCCAUGUAGUUAAUUUUA | 40.5 nM | 218 nM | – | – |
| UGUAACCGAGGAUAUACAUGAGGAUCACCCAUGUAAUGUAGUAUAGUGUAUGUGAGGUGUAGAAGGUGGGAUGU | 75.6 nM | 71.6 nM | – | – |
| CGACAUACGAUGGACGGAAACGUACAUGAGGAUCACCCAUGUAGAAGGCGAUCCGCAACGCGGAUUGAGGAUAUAUACCACACA | 19.2 nM | 17.8 nM | – | – |
| AUCUGGUCCUUACGCCCACAUGAGGAUCACCCAUGUCAGGCACAGGAUAUCCCGGGAGCUUUGGUGGAGAAGGGUGCCCUUGGG | 55.6 nM | 100 nM | – | – |
| GGUAAAGGCAGCCUCUACCCUGCACAUGAGGAUCACCCAUGUAAGGAUAUCGCCGCGGUAAUGGUCGAGAAGGUAUAUCGGGUU | 15.9 nM | 46.5 nM | – | – |
| CGAAUACGCGUGAGGAUAUCGUUCGAAUAUUGCGAUGAGAAGGCACAUGAGGAUCACCCAUGUAGGUAUCCUGG | 73.2 nM | 120 nM | – | – |
| CUCUUGGCAGGAUAUGCUCUCUUAGACAUGAGGAUCACCCAUGUGUUCAUUCUUUCUUUUGCAGAAGGGCCUUAAC | 87.1 nM | 82.8 nM | – | – |
| AUCAGCUCGUCAGGAUAUACGUCACUGCGUCAGCAGCGUGGUAAGAUCACAUGAGGAUCACCCAUGUAGAAGGGACGAGCUGAU | 25.7 nM | 336 nM | – | – |
| UUAACAUGAGGAUCACCCAUGUCGUGCUAGAUGAGUUCUGGUGAGGAUAUACAUGGUAAAGAACUGUAGAAGGCACUGGGUACA | – | – | 309 nM | 336 nM |
| AUAAAACAUGAGGAUCACCCAUGUCAACAAAGUCGAGGAUAUGGGCAAAUAAAAUAAGAACCAGAAGGCGAAUAAU | – | – | 398 nM | 36.6 nM |
| AAAACAUGAGGAUCACCCAUGUAAAGAUCGGUCGAUCAAGGUGAGGAUAUACAAUAAUUGAUGGAGUAGAAGGCACUGGGUUGA | – | – | 227 nM | 127 nM |
| UGCUGGCGAGGAUAUGCUCGGGAUGCUAGUCGCGCGGUUGCACAUGAGGAUCACCCAUGUAGAAGGUGUCUGUG | 170 nM | 169 nM | – | – |
| GCACUCAAGUUAGGAUAUGGAUCGGAAAACGAUCCAGAAGGAAUAUGGGAACAUGAGGAUCACCCAUGUUCCAGAAACGAGUGC | – | – | 62.5 nM | 30.4 nM |
| GAGAAGUGAGGAUAUGCUGCUCGUCACUUGCGUGAUGAGUAGCAGAAGGCACAUGAGGAUCACCCAUGUAAAGG | 133 nM | 244 nM | – | – |
| UCCUUGGUACAGAAGGACCGAGCUCCGUAGCAGGUAGGAUAUGUACAUGAGGAUCACCCAUGUCAGCGGUAAUUACCAGUAUUC | 40.2 nM | 29.1 nM | – | – |
| UUAAUUUUAUGAUAUUAUGACAUUAGAAGGCUGUACAUGUUGAUACAUGAGGAUCACCCAUGUAUAGAGGAUAUAGACAAUUUU | 32.4 nM | 63.9 nM | – | – |
| UCCUUGUCCUGAGGAUAUCCGCGGUUCCCAUAAGGAGAAGGCAGGACAUGAGGAUCACCCAUGUACCCAGAAAACGUGCAGAGU | 24 nM | 156 nM | – | – |
| UGUAUUAAUGGAGGAUAUCGAUAUCAAACAUGAGGAUCACCCAUGUUGAGGAUCACCCAUGUCCAUGAGAAGGCUGGCGUACGU | – | – | 45.4 nM | 40.9 nM |
| UUGGACGUCGUAGGAUAUGCAGGAUAUUCCUACAUGAGGAUCACCCAUGUUGACAUGGAAGAAGGACAGAAGGACGAUGUCCAU | – | – | 11 nM | 5.38 nM |

| Sequence | apparent Kd [1] | apparent Kd [2] | apparent Kd [3] | apparent Kd [4] |
| --- | --- | --- | --- | --- |
| AAGGAUAGAGGAUAUACAUAGAUACAGAUUCAUGUAGAACUACAUGAGGAUCACCCAUGUAGAAGGCUAUCCUA | 32.9 nM | 239 nM | – | – |
| AAGUAGGGAGGAUAUACAUAGAUACAGAUUCAUGUGGAACUACAUGAGGAUCACCCAUGUAGAAGGCCCUAAUA | 27.2 nM | 102 nM | – | – |
| CACGGACAUGAGGAUCACCCAUGUGAGGAUAUGCUCUACGAACGUUUUCCCACGAGAAGCAGAAGGCACAUUUC | 78.2 nM | 135 nM | – | – |
| CGAUGGCAUGUAGGAUAUCGAGCUCAAAGAGCUCGAGAAGGACAUGAGGAUCACCCAUGUCGUCACAGACAGUGACGGCUAUCG | 24.4 nM | 133 nM | – | – |
| AAGUAGGGAGGAUAUACAUAGAUACAGAUUCAUGUAGAACUACAUGAGGAUCACCCAUGUAGAAGGCCCUAAUA | 31.6 nM | 193 nM | – | – |
| ACGCUUUGGGAGAAGGUACUUUAAAUUUUUUCCACAUGAGGAUCACCCAUGUAAGGAUAUCCCAUCGUUAAAUAUUCUACAGCA | 8.4 nM | 7.06 nM | – | – |
| UGUGCGUAUGUGAGGAUAUGCUGGUCCUUGGAUCGGCAGAAGGCACAUGAGGAUCACCCAUGUGGUGUCGUUCU | 389 nM | 24.8 nM | – | – |
| CGCUAAUAGAACGAUUUGUGAAGACAUGAGGAUCACCCAUGUAGAAGGACAACGGAAUAAACGUUGUAGGAUAUACACUUAGCG | 18.1 nM | 24.4 nM | – | – |
| CAUGGCACGUAGGAUAUCUCGCAGCCCGGCUGCAGAGAAGGACGUACAUGAGGAUCACCCAUGUAUGAUCCAAA | 24.5 nM | 49.2 nM | – | – |
| AAUUAUUUAUGAGGAUAUUGUGGUGAAACACCACAAGAAGGCAUGAUACACAUGAGGAUCACCCAUGUGAGCCUGAUGCAUAUA | 17.2 nM | 28.4 nM | – | – |
| UUACCUUAUGAGAAGGCGGUCAUGAAACAUGAUCGAGGAUAUCAUGUAAACAUGAGGAUCACCCAUGUAUGGGUAUUAUGGUAU | – | – | 142 nM | 27.3 nM |
| GUAGCAACAUGAGGAUCACCCAUGUAGGAUAUCGCUAUUGUAAUCAUGAAACAUGAUUACAAUAGCGAGAAGGACAUAAGCUAC | 6.67 nM | 8.84 nM | – | – |
| AUGCUUUUUGUAGGAUAUACAUUUUGUACGUAUGUAGAAGGACAUGAGGAUCACCCAUGUAAAUAAAUAUUAAAUAUCAUACUU | 54.6 nM | 39.6 nM | – | – |
| UUAAUUUGAUGAUAUUAUGACAUUAGAAGGCUGUACAUGUUGAUACAUGAGGAUCACCCAUGUAUAGAGGAUAUAGACAAUUUU | 40.9 nM | 91.7 nM | – | – |
| GGGUAACAUGAGGAUCACCCAUGUGAGGAUAUCCUAGGGAUGGAAGCCCGGCCAACCAGGAGAAGGUACUAAAG | 83.2 nM | 89.7 nM | – | – |
| AAGAUACAUGAGGAUCACCCAUGUCGAGAGAGACGAGGAUAUCUGAAUCGAUUAGAUUACGGAGAAGGCGUGAAAA | – | – | 31.5 nM | 25.6 nM |
| GCGUUGAACGAGAAGGCCAAUACAUGAGGAUCACCCAUGUUUAGAUGUUUUGGAGGAUAUCGUACGUAUUCAAUAUUGCAACGC | 10.9 nM | 9.94 nM | – | – |
| CAGUACUGAGGAUAUACAUGAGGAUCACCCAUGUAUUCCAGCUAGGAAACUAGCACAUGUAGAAGGCAGUACUG | 14.2 nM | 31.1 nM | – | – |
